One data set has as its system U-251. Description: Antiproliferative activity against human U251 cells after 72 hrs by MTT assay. As to conditions: U-251, 72 h. The data set is classed as functional, cell-based. The essentials: (§1)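 Cells seeded at 5 × 10^3 per well and cultured 24 h before compound addition at varied concentrations, then grown a further 72 h; 0.5% DMSO as solvent control. MTT (5mg/ml solution) added for 4 h, formazan dissolved in DMSO, absorbance read at 570nm. Each treatment in triplicate; Mean ± SD.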
For orientation: Tetrazolium assays rely on reduction of a dye to a coloured formazan, in cell work by metabolically active cells.

The test system of another data set is HT-29. The data set is described as follows: Antiproliferative activity against human HT-29 cells after 72 hrs by MTT assay. The data set is classed as functional, cell-based. As to conditions: HT-29, 72 h. The essentials: as §1
The subject of another data set is PC-3. The data set is described as follows: Antiproliferative activity against human PC3 cells after 72 hrs by MTT assay. The data set is classed as functional, cell-based. Conditions: PC-3, 72 h. The essentials:
as §1

The subject of another data set is HepG2. The data set is described as follows: Antiproliferative activity against human HepG2 cells after 72 hrs by MTT assay. Conditions: HepG2, 72 h. The data set is classed as functional, cell-based. The essentials: as §1
A further data set deals with CT26. The data set is described as follows: Antiproliferative activity against mouse CT26 cells after 72 hrs by MTT assay. It counts as functional, cell-based. Conditions: CT26, 72 h. The essentials:
as §1

Data set [1] is described as follows: Aqueous solubility of the compound in water at 2 mg after 24 hrs by HPLC analysis. The data set is classed as physicochemical. The method, boiled down: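 Aqueous solubility measured by HPLC against calibration standards at 15–125 µg/mL. Values are the mean of at least three determinations ± SD.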

Converted amounts (≈) assume the structure as drawn.

The values that follow come from ChEMBL document CHEMBL4382247, “A novel series of napabucasin derivatives as orally active inhibitors of signal transducer and activator of transcription 3 (STAT3)” (Eur J Med Chem, 2019).

The IC50 is the concentration that gives 50% inhibition. Higher therefore signals a need for much substance. As for `COc1ccc(CCNC(=O)c2cc3c(o2)C(=O)c2ccccc2C3=O)cc1`, the IC50 was 6.32 µM in the data set on U-251, greater than 10 µM in the data set on HT-29, greater than 10 µM with PC-3 and greater than 10 µM with HepG2.
As usually defined, the solubility is the concentration that dissolves in the medium under given conditions. The low end stands for little dissolved substance, the high end for much dissolved substance. Take `O=C1c2ccccc2C(=O)c2oc(C(=O)N3CCSCC3)cc21`: the IC50 in the data set on U-251 came to 3.1 µM; in the data set on HT-29, 1.65 µM; in the data set on PC-3 it was 5.83 µM; in the data set on CT26 it was 1.35 µM; with HepG2 it was 9.63 µM. Besides, the solubility at 24 h in data set [1] was less than 76.5 µM.
Consider `CC(=O)c1cc2c(o1)C(=O)c1ccccc1C2=O` [NAPABUCASIN], for which the IC50 is 2.6 µM with U-251; 1.6 µM with HT-29; 5.25 µM in the data set with PC-3; 2.5 µM in the data set on CT26; 6.6 µM with HepG2. Besides, the solubility at 24 h in data set [1] is less than 62.5 µM.
Turning to `O=C1c2ccccc2C(=O)c2oc(C(=O)N3CCCC3)cc21`, the IC50 is 2.18 µM in the data set on U-251; 1.08 µM in the data set on HT-29; 9.65 µM in the data set on PC-3; 0.58 µM in the data set with CT26; greater than 10 µM in the data set with HepG2.
Take `O=C1c2ccccc2C(=O)c2oc(C(=O)N3CCC(c4ccc(F)cc4)CC3)cc21`: the concentration for half-maximal inhibition (IC50) in the data set with U-251, with HT-29, with PC-3 and in the data set on HepG2 was greater than 10 µM throughout.
On to `CC1(C)CCC(NC(=O)c2cc3c(o2)C(=O)c2ccccc2C3=O)CC1`, for which the IC50 was 2.65 µM in the data set with U-251, greater than 10 µM in the data set on HT-29, greater than 10 µM in the data set on PC-3 and 11.2 µM in the data set on HepG2.
For `O=C1CCN(C(=O)c2cc3c(o2)C(=O)c2ccccc2C3=O)CC1`, the IC50 with U-251 was 0.58 µM; with HT-29, 1.13 µM; with PC-3, greater than 10 µM; in the data set on CT26 it was 0.61 µM; in the data set on HepG2 it was 2.5 µM. This compound also registered a solubility at 24 h in data set [1] of 118 µM (≈ 38.1 µg/mL).
Turning to `O=C(/C=C/c1ccccc1)c1cc2c(o1)C(=O)c1ccccc1C2=O`, the half-maximal inhibitory concentration (IC50) with U-251, in the data set on HT-29, in the data set on PC-3, with CT26 and with HepG2 was greater than 10 µM each time.
For `O=C(NCCc1ccc(Cl)cc1)c1cc2c(o1)C(=O)c1ccccc1C2=O`, the IC50 is 3.36 µM in the data set on U-251, greater than 10 µM in the data set with HT-29, greater than 10 µM in the data set on PC-3 and greater than 10 µM with HepG2.
Regarding `O=C(/C=C/c1ccc(-c2ccccc2)cc1)c1cc2c(o1)C(=O)c1ccccc1C2=O`, the IC50 in the data set on U-251, with HT-29, in the data set with PC-3, with CT26 and with HepG2 was greater than 10 µM throughout.
With `COC(=O)CC1CCN(C(=O)c2cc3c(o2)C(=O)c2ccccc2C3=O)CC1`, the IC50 in the data set with U-251 was 5.92 µM; in the data set with HT-29, greater than 10 µM; in the data set on PC-3, greater than 10 µM; with HepG2, 9.66 µM.
`O=C(/C=C/c1cccs1)c1cc2c(o1)C(=O)c1ccccc1C2=O`: the IC50 with U-251 was 2.2 µM; with HT-29, 1.52 µM; in the data set with PC-3 it was greater than 10 µM; in the data set with CT26, greater than 10 µM; in the data set with HepG2 it was greater than 10 µM.
As for `CN1CCN(C(=O)c2cc3c(o2)C(=O)c2ccccc2C3=O)CC1`, the half-maximal inhibitory concentration (IC50) turned out to be 1.37 µM in the data set on U-251; 0.39 µM in the data set on HT-29; 4.58 µM in the data set on PC-3; 0.26 µM in the data set with CT26; 5.27 µM in the data set on HepG2. This compound came in with a solubility at 24 h in data set [1] of 337 µM (≈ 109 µg/mL).
Regarding `O=C(NCCN1CCCC1)c1cc2c(o1)C(=O)c1ccccc1C2=O`, the 50% inhibitory concentration (IC50) came out at 0.9 µM in the data set with U-251; 0.3 µM with HT-29; 4.45 µM in the data set on PC-3; 0.2 µM in the data set with CT26; 1.75 µM with HepG2.
Take `O=C(NCCN1CCOCC1)c1cc2c(o1)C(=O)c1ccccc1C2=O`: the IC50 in the data set with U-251 was 1.63 µM; in the data set on HT-29, 0.37 µM; in the data set on PC-3 it was 7.19 µM; with CT26, 0.05 µM; in the data set with HepG2, greater than 10 µM. Besides, in data set [1], the solubility at 24 h was less than 70.6 µM.
In the case of `CCN1CCN(C(=O)c2cc3c(o2)C(=O)c2ccccc2C3=O)CC1`, the IC50 in the data set on U-251 was 0.87 µM; with HT-29 it was 0.21 µM; with PC-3, 2.06 µM; with CT26, 0.59 µM; in the data set with HepG2, greater than 10 µM. Besides, the concentration in solution in data set [1] (solubility at 24 h) came to 241 µM (≈ 81.5 µg/mL).
For `O=C(NCCc1ccccc1)c1cc2c(o1)C(=O)c1ccccc1C2=O`, the IC50 with U-251, in the data set on HT-29, in the data set with PC-3 and with HepG2 was greater than 10 µM throughout.
As for `Cn1cccc1/C=C/C(=O)c1cc2c(o1)C(=O)c1ccccc1C2=O`, the IC50 is 1.5 µM in the data set on U-251; 0.87 µM in the data set with HT-29; greater than 10 µM with PC-3; 2.48 µM with CT26; greater than 10 µM in the data set with HepG2.
Turning to `O=C(NC1CCCCC1)c1cc2c(o1)C(=O)c1ccccc1C2=O`, the IC50 with U-251 was 3.02 µM; in the data set with HT-29, greater than 10 µM; in the data set on PC-3 it was greater than 10 µM; with HepG2, greater than 10 µM.
On to `O=C1c2ccccc2C(=O)c2oc(C(=O)N3CCOCC3)cc21`, for which the IC50 turned out to be 2.19 µM in the data set on U-251; 0.86 µM in the data set on HT-29; 6.84 µM in the data set with PC-3; 0.57 µM in the data set with CT26; 7.3 µM in the data set on HepG2. In data set [1], this compound returned a solubility at 24 h of 162 µM (≈ 50.5 µg/mL).
For the compound `O=C1c2ccccc2C(=O)c2oc(C(=O)N3CCCCC3)cc21`, the IC50 was 2.16 µM in the data set with U-251; 1.57 µM in the data set on HT-29; greater than 10 µM with PC-3; 0.95 µM with CT26; greater than 10 µM in the data set on HepG2.
As for `O=C(NC12CC3CC(CC(C3)C1)C2)c1cc2c(o1)C(=O)c1ccccc1C2=O`, the IC50 in the data set with U-251, in the data set on HT-29, in the data set on PC-3 and in the data set on HepG2 was greater than 10 µM each time.
Turning to `O=C1c2ccccc2C(=O)c2oc(C(=O)N3CCN(c4cccc(C(F)(F)F)c4)CC3)cc21`, the half-inhibitory concentration (IC50) with U-251, with HT-29, in the data set on PC-3 and in the data set on HepG2 was greater than 10 µM in each case.
For `COc1ccc(C2CCN(C(=O)c3cc4c(o3)C(=O)c3ccccc3C4=O)CC2)cc1`, the half-maximal inhibitory concentration (IC50) is greater than 10 µM in the data set with U-251, greater than 10 µM in the data set on HT-29, 9.64 µM in the data set with PC-3 and greater than 10 µM in the data set on HepG2.
For the compound `O=C1c2ccccc2C(=O)c2oc(C(=O)N3CCC(c4cccc(Cl)c4)CC3)cc21`, the IC50 in the data set with U-251, in the data set on HT-29, with PC-3 and in the data set with HepG2 was greater than 10 µM throughout.
